# According to ChEMBL document CHEMBL1157608, “The discovery of 4-{1-[({2,5-dimethyl-4-[4-(trifluoromethyl)benzyl]-3-thienyl}carbonyl)amino]cyclopropyl}benzoic acid (MK-2894), a potent and selective prostaglandin E2 subtype 4 receptor antagonist” (J Med Chem, 2010):
# Tests used:
# [1] = Half life in Sprague-Dawley rat at 5 mg/kg, iv; type: ADME, organism-based; design: dose 5 mg/kg, route intravenous; conditions: in vivo
# Summary of the method: (§1)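 Overnight-fasted animals dosed po in 0.5% methocel or iv in 60% PEG 200; plasma from serial blood samples stored at -10 °C, protein-precipitated with equal volume acetonitrile/0.1% formic acid, analysed by LC/MS/MS with internal standard against spiked blank-plasma standards; Cmax from po data, half-life from iv data.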
# [2] = Oral bioavailability in Beagle dog at 5 mg/kg; type: ADME, organism-based, Canis lupus familiaris; conditions: in vivo; summary of the method: as §1
# [3] = Oral bioavailability in C57BL/6 mouse at 20 mg/kg; type: ADME, organism-based; conditions: in vivo; summary of the method: as §1
# [4] = target: T1, Prostaglandin E2 receptor EP3 subtype (Homo sapiens, UniProt P43115); assay: Displacement of [3H]PGE2 from human EP3 receptor expressed in HEK293-EBNA cells by scintillation counting; type: cell-based
# T1 sequence (P43115 whole entry): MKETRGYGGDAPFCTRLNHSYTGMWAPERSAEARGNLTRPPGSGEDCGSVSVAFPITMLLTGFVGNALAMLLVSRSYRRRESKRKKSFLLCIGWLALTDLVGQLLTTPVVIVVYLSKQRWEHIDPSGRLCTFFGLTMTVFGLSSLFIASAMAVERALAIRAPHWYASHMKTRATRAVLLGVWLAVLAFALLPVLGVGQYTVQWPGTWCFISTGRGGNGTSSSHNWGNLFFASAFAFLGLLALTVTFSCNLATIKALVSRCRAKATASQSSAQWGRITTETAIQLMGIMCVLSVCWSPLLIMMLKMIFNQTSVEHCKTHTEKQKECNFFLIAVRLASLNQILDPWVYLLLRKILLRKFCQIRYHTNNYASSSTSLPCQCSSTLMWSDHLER
# Summary of the method: (§2)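 Radioligand binding on membranes from HEK 293(EBNA) clonal lines overexpressing each prostanoid receptor, using the respective 3H-prostaglandin or thromboxane ligand; EP4 binding also run with 10% human serum; Ki as means of at least three experiments (rEP2, rEP3 n = 1).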
# [5] = Half life in Beagle dog at 1 mg/kg, iv; type: ADME, organism-based, Canis lupus familiaris; design: dose 1 mg/kg, route intravenous; conditions: in vivo; summary of the method: as §1
# [6] = Oral bioavailability in Sprague-Dawley rat at 20 mg/kg; type: ADME, organism-based; conditions: in vivo; summary of the method: as §1
# [7] = target: T2, Prostaglandin D2 receptor (Homo sapiens, UniProt Q13258); assay: Displacement of [3H]PGD2 from human DP1 receptor expressed in HEK293-EBNA cells by scintillation counting; type: cell-based; summary of the method: as §2
# T2 sequence (Q13258 whole entry): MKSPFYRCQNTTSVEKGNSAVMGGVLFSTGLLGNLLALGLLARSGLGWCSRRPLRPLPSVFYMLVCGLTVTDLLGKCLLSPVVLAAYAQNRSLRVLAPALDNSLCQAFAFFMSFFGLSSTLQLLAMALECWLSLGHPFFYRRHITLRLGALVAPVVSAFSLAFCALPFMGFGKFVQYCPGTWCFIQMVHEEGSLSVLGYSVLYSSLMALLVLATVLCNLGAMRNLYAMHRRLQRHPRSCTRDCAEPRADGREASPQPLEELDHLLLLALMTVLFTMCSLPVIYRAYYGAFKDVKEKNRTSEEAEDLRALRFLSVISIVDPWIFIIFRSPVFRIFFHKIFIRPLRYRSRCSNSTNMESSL
# [8] = target: T3, Prostaglandin E2 receptor EP1 subtype (Rattus norvegicus, UniProt P70597); assay: Displacement of [3H]PGE2 from rat EP1 receptor expressed in HEK293-EBNA cells by scintillation counting; type: cell-based; summary of the method: as §2
# T3 sequence (P70597 whole entry): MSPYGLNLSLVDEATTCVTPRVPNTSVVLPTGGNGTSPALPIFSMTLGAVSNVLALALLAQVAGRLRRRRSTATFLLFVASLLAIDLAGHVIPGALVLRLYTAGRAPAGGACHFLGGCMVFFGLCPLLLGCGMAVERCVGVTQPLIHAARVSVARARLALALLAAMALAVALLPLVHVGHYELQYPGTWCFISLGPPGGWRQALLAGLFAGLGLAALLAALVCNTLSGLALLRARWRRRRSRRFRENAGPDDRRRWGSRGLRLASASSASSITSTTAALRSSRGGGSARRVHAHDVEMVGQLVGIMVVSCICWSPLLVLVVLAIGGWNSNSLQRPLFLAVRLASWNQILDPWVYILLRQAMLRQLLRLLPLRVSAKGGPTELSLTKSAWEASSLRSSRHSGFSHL
# [9] = target: Prostaglandin F2-alpha receptor (Homo sapiens, UniProt P43088); assay: Displacement of [3H]PGF2alpha from human FP receptor expressed in HEK293-EBNA cells by scintillation counting; type: cell-based; summary of the method: as §2
# Chain of Prostaglandin F2-alpha receptor (P43088 whole entry): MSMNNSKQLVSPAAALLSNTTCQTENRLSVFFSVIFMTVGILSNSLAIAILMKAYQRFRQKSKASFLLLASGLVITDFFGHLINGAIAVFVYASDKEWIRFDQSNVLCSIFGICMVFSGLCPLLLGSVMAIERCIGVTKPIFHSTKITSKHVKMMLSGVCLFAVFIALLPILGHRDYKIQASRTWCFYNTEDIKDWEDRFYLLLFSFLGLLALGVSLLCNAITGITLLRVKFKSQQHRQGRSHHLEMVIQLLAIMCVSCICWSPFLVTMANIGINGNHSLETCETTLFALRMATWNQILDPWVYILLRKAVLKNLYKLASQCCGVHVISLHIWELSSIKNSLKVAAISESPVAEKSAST
# Cynomolgus monkey [10] = assay: Volume of distribution at steady state in cynomolgus monkey at 5 mg/kg, po and 1 mg/kg, iv; type: ADME, organism-based, Macaca fascicularis; conditions: in vivo; summary of the method: as §1
# [11] = Cmax in Sprague-Dawley rat at 20 mg/kg, po; type: ADME, organism-based; design: dose 20 mg/kg, route oral; conditions: in vivo; summary of the method: as §1
# Rattus norvegicus [12] = assay: Plasma concentration in complete Freund's adjuvant-induced Sprague-Dawley rat inflammatory pain model at 0.1 mg/kg/day, po; type: ADME, organism-based; design: route oral; conditions: in vivo
# Summary of the method: (§3)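 Adjuvant-induced arthritis in rats: CFA injected into primary paw on day 0; oral dosing in 0.5% methocel once daily for 9 days starting day 9; secondary paw swelling measured; plasma levels taken 24 h after final dose; n = 7/group; 1-way ANOVA/Dunnett's vs vehicle.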
# [13] = target: Prostaglandin E2 receptor EP4 subtype (Homo sapiens, UniProt P35408); assay: Displacement of [3H]PGE2 from human EP4 receptor expressed in HEK293-EBNA cells by scintillation counting; type: cell-based; summary of the method: as §2
# Chain of Prostaglandin E2 receptor EP4 subtype (P35408 whole entry): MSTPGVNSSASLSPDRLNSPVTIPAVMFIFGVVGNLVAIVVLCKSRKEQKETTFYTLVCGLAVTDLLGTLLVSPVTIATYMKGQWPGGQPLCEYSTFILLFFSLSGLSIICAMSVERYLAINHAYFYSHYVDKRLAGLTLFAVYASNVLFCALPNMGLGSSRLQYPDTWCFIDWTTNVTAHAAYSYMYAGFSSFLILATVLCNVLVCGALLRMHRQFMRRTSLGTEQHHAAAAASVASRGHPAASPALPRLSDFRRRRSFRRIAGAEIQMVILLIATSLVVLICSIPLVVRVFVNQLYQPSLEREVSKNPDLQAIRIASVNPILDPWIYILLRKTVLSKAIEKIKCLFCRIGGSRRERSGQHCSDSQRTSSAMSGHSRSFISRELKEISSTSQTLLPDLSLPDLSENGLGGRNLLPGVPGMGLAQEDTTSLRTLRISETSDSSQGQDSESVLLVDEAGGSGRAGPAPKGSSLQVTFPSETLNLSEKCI
# [14] = target: Prostaglandin E2 receptor EP2 subtype (Rattus norvegicus, UniProt Q62928); assay: Displacement of [3H]PGE2 from rat EP2 receptor expressed in HEK293-EBNA cells by scintillation counting; type: cell-based; summary of the method: as §2
# Chain of Prostaglandin E2 receptor EP2 subtype (Rattus norvegicus, UniProt Q62928) (Q62928 whole entry): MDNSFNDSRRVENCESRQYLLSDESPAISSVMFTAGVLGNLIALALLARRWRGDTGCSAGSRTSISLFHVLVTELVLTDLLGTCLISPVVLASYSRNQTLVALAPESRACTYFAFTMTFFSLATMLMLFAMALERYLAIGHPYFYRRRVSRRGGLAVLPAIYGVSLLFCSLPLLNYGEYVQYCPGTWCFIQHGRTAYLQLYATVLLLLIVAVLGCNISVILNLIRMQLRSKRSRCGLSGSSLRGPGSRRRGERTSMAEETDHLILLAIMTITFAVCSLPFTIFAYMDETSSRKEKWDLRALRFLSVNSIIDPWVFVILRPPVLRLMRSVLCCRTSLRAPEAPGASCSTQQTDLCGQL
# [15] = target: Prostaglandin E2 receptor EP2 subtype (Homo sapiens, UniProt P43116); assay: Displacement of [3H]PGE2 from human EP2 receptor expressed in HEK293-EBNA cells by scintillation counting; type: cell-based; summary of the method: as §2
# Chain of Prostaglandin E2 receptor EP2 subtype (Homo sapiens, UniProt P43116) (P43116 whole entry): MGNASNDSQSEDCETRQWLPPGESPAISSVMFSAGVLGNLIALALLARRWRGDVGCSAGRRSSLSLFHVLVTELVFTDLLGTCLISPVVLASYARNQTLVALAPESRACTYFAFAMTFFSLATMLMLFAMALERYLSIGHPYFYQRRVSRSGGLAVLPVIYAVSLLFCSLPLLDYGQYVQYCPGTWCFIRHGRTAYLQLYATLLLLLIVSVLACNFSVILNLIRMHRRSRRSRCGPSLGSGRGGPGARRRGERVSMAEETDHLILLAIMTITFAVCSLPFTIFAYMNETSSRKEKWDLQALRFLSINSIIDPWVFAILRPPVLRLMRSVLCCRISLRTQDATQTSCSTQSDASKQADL
# [16] = Volume of distribution at steady state in Sprague-Dawley rat at 20 mg/kg, po and 5 mg/kg, iv; type: ADME, organism-based; conditions: in vivo, read-out: Vdss; summary of the method: as §1
# Rattus norvegicus [17] = assay: Analgesic activity in po dosed Sprague-Dawley rat assessed as inhibition of carrageenan-induced mechanical hyperalgesia
# Rattus norvegicus [18] = organism: Rattus norvegicus; assay: Analgesic activity against complete Freund's adjuvant-induced Sprague-Dawley rat inflammatory pain assessed as inhibition of chronic paw swelling; type: functional; summary of the method: as §3
# [19] = Half life in C57BL/6 mouse at 5 mg/kg, iv; type: ADME, organism-based; design: dose 5 mg/kg, route intravenous; conditions: in vivo; summary of the method: as §1
# Cynomolgus monkey [20] = assay: Half life bioavailability in cynomolgus monkey at 1 mg/kg, iv; type: ADME, organism-based, Macaca fascicularis; conditions: in vivo; summary of the method: as §1
compound,measurement,setting,value
Cc1sc(C)c(C(=O)NC2(c3ccc(C(=O)O)cc3)CC2)c1Cc1ccc(C(F)(F)F)cc1,half-life,[1],4.5 h
same,bioavailability,[2],32%
same,bioavailability,[3],21%
same,Ki,[4],> 7.9 µM
same,half-life,[5],8.8 h
same,bioavailability,[6],29%
same,Ki,[7],> 3.9 µM
same,Ki,[8],> 29 µM
same,Ki,[9],> 24 µM
same,Vdss,Cynomolgus monkey [10],7.9 L/kg
same,Cmax,[11],4500 nM
same,concentration,Rattus norvegicus [12],4 nM
same,Ki,[13],0.00056 µM
same,Ki,[14],7.2 µM
same,Ki,[15],5.9 µM
same,Vd,[16],2.6 L/kg
same,EC50,Rattus norvegicus [17],0.25 µM
same,ED50,Rattus norvegicus [17]; po,0.36 mg/kg
same,Activity,Rattus norvegicus [18],Dose-dependent effect
same,ED50,Rattus norvegicus [18],0.02 mg/kg
same,half-life,[19],15 h
same,t1/2,Cynomolgus monkey [20],19 h
